DAT uptake mod: changed hDAT dopamine uptake under cocaine IC80, either direction, primary screen, cocaine antagonist project, cell-based, LLC-PK1 hDAT, [14C]-dopamine uptake, MLSMR; LLC-PK1 hDAT cells, [14C]-dopamine uptake with cocaine IC80; actives deviate in either direction; Sodium-dependent dopamine transporter (Homo sapiens), Q01959; 1.3% of 110,000 active; B-score at 10 µM; AID 449768, 2010;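 active = Z score or B-score, a plate-position-corrected score, falls beyond the plate's 99.7% confidence bounds, in either direction; inactive = both scores lie inside the 99.7% bounds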;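 also: scored against the spread of the other compound wells on the same plate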
Target sequence (Q01959 whole entry, looked up): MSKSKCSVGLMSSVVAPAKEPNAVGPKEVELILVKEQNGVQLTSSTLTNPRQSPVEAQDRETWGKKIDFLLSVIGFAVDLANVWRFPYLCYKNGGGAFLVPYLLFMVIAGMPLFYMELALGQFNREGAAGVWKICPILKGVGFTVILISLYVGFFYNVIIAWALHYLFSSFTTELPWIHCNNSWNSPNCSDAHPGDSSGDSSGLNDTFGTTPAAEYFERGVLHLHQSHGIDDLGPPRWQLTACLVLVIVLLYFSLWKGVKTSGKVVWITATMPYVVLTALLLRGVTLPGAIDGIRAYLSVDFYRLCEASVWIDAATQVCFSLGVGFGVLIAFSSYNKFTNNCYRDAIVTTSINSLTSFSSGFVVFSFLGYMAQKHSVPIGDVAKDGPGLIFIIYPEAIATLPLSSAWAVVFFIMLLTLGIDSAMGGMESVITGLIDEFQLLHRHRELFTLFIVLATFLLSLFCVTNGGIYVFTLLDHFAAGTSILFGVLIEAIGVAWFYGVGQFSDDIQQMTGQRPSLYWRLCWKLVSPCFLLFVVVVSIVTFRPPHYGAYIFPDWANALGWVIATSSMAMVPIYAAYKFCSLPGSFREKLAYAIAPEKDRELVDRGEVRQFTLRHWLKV
D1 mod: D1 CRE-luciferase signal change, two-sided – cell-based, HEK293 D1, dopamine EC30, D1 allosteric modulator project, primary screen; D(1A) dopamine receptor (Homo sapiens), P21728; dopamine EC30 potentiation; actives deviate in either direction; B-score at 10 µM; 5.9% of 58,000 active; AID 641, 2007;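 active = luminescence count or its row- and column-corrected plate score outside the 99.7% band of the plate's sample wells, on either side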
WNV protease inh: inhibitors of WNV NS2B-NS3 protease, primary screen, biochemical, fluorogenic substrate | 0.18% of 65,000 active | AID 577, 2007 | z-score (test concentration not listed) | Genome polyprotein (West Nile virus), P06935 | fluorogenic substrate Ex360/Em465; hits give low values; in the data active = z-score below about -3
AP complement: alternative complement pathway inhibitors, primary screen, biochemical, ELISA, human serum, orthogonally pooled compounds; 0.08% of 62,000 active; AID 1235, 2008; inhibition, % at 5 µM; LPS-coated ELISA, C3 deposition; tested in compound mixtures;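 active = inhibition above 30% in each of the two pooled mixtures holding the compound, so the lower value exceeds 30%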;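 also: 0% = serum in Mg-EGTA without compound and 100% = EDTA serum blank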
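Test system: human serum complement alternative pathway, C3 deposition onto LPS / Medium: Mg2+-EGTA GVB++ buffer containing human serum at 1:15 dilution / Probe or stimulus: Plate-bound LPS / Times: 1 h at 37 °C / Signal: ELISA with HRP anti-human C3 antibody, TMB substrate, absorbance 450 nm / Measure: percent inhibition / Repeats: two pool placements per compound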
* marks the source's active call; other numbers are inactive results. Shown is part of a subset that was picked to be rich in hits.

What do the screens show for `Cc1nc(SCC(=O)O)c2oc3ccccc3c2n1`?
DAT uptake mod: 0.73; D1 mod: 1.4; WNV protease inh: 0.06; AP complement: 18

What do the screens show for `OC(CN1CCN(c2ccccn2)CC1)Cn1c2ccccc2c2ccccc21` (stereo unspecified)?
DAT uptake mod: 0.8; D1 mod: -2.7*; WNV protease inh: 0.8; AP complement: 7

How did Cn1c(C(=O)NCCN2CCN(Cc3ccccc3)CC2)cc2c(=O)n(C)c3ccccc3c21 do in these assays?
DAT uptake mod: 3.2*; D1 mod: -0.54; WNV protease inh: 0.33; AP complement: 25

How did Cc1ccc(-n2c(SCC(=O)NCC3CCCO3)nc3n[nH]c(C)c3c2=N)cc1Cl (stereo unspecified) do in these assays?
DAT uptake mod: 1.1; D1 mod: -0.79; WNV protease inh: 0.6

What do the screens show for `Cc1ccc(C(=O)Nc2nc3c(s2)CCCC3)o1`?
DAT uptake mod: -0.13; D1 mod: -4.7*; WNV protease inh: -0.98; AP complement: 5

What do the screens show for `Cc1c(C)n(Cc2ccccc2)c2ncnc(N)c12`?
DAT uptake mod: -0.0097; D1 mod: -2.8*; WNV protease inh: 0.82; AP complement: -2

How did O=C(Nc1nc2ccccc2[nH]1)c1ccc(F)cc1 do in these assays?
DAT uptake mod: -0.7; D1 mod: -6.4*; WNV protease inh: 0.84; AP complement: -1

Results for O=C(CCSc1ccc(Cl)cc1)NC12CC3CC(CC(C3)C1)C2 ?
DAT uptake mod: 1.6

What do the screens show for `Cc1ccc(OCC(=O)OCC(=O)c2c(N)n(C)c(=O)n(C)c2=O)cc1C`?
DAT uptake mod: 0.46

How did COc1cc2c(cc1OC)-c1cc(N3CCCc4ccccc43)nc(=O)n1CC2 do in these assays?
DAT uptake mod: -0.77; WNV protease inh: -0.24; AP complement: -3

What do the screens show for `Cc1ccc(C)n1-n1c(C)nc2scc(-c3ccccc3)c2c1=O`?
DAT uptake mod: -0.08

How did Cc1ccc(C2C3=C(CC(C)(C)CC3=O)N(CCN3CCOCC3)C3=C2C(=O)CC(C)(C)C3)cc1 do in these assays?
DAT uptake mod: -1.1; D1 mod: 0.06; WNV protease inh: 0.59; AP complement: 12

What do the screens show for `COc1ccc(C(=O)N(Cc2nc(-c3ccc(C)cc3)no2)C(C)C)cc1OC`?
DAT uptake mod: 1.7; D1 mod: 1.1; WNV protease inh: -1.2; AP complement: 7

What do the screens show for `Cc1ccc(-c2noc(CCC(=O)NCc3ccc4c(c3)OCO4)n2)cc1`?
DAT uptake mod: 1.2*; D1 mod: 0.5; WNV protease inh: -1; AP complement: 11

What do the screens show for `COc1ccccc1Nc1nc(N)nc(CN2CCN(c3ccccc3F)CC2)n1`?
DAT uptake mod: 2.8*; D1 mod: -0.16; WNV protease inh: 0.28; AP complement: -17

Results for OCCOCCn1c(C2CCCN2c2nc(-c3ccc(F)cc3)cs2)nc2cc(Cl)c(Cl)cc21 (stereo unspecified) ?
DAT uptake mod: -0.061

Results for CCCOc1ccc(C(=O)Nc2ccc(Cl)cn2)cc1 ?
DAT uptake mod: 0.57

How did Fc1ccc(OCc2nn3cnnc3s2)cc1 do in these assays?
DAT uptake mod: -0.068; D1 mod: -4*; WNV protease inh: -1.2; AP complement: 9

Results for CCCCC(=O)Nc1ccc(Cl)cn1 ?
DAT uptake mod: -0.7; D1 mod: -0.05; WNV protease inh: 0.76; AP complement: -6

Results for O=C(Nc1nc2ccccc2[nH]1)c1ccccc1F ?
DAT uptake mod: 0.94; D1 mod: -7.9*; WNV protease inh: 2.1; AP complement: 17

How did CCSc1nnc(NC(=O)CSc2nnc(-c3c[nH]c4ccccc34)n2CC)s1 do in these assays?
DAT uptake mod: -0.5

How did CN(C)CC(C)(C)CNC(=O)c1cc(=O)c2ccccc2o1 do in these assays?
DAT uptake mod: -1.2

Results for CCOC(=O)C(NC(C)=O)(N1CCOCC1)C(F)(F)F (stereo unspecified) ?
DAT uptake mod: 1.8*; D1 mod: 0.3; WNV protease inh: -1; AP complement: 7

How did O=C(c1ccc(Cl)c(S(=O)(=O)N2CCCCCC2)c1)N1CCN(c2ccccn2)CC1 do in these assays?
DAT uptake mod: 2.7*

Results for Cc1cc2oc(=O)cc(CN3CCN(Cc4ccccc4)CC3)c2cc1Cl ?
DAT uptake mod: 0.53; D1 mod: -0.89; WNV protease inh: -1.8; AP complement: 12

Results for Cc1ccc(NC(=O)CN(C)S(=O)(=O)c2cccc3nsnc23)cc1 ?
DAT uptake mod: -1.4; D1 mod: -5.4*; WNV protease inh: -0.03; AP complement: 2

Results for CCN(CC)CCC(c1ccc2c(c1)OCO2)c1c(O)cc(OC)cc1OC (stereo unspecified) ?
DAT uptake mod: -0.4

What do the screens show for `COc1ccccc1NC(=O)NCCCl`?
DAT uptake mod: -2.4*

What do the screens show for `CCOC(=O)CC1C(=O)NCCN1C(=O)c1ccc(F)cc1F` (stereo unspecified)?
DAT uptake mod: -3.4*

Results for COc1cccc(OC)c1OCCCSc1nc(C)cc(=O)[nH]1 ?
DAT uptake mod: 1.2; D1 mod: 0.11; WNV protease inh: 0.27; AP complement: -4

Results for O=C(c1ccc(Cl)cc1)N1CCCCC(Sc2nnc(-c3ccc4c(c3)OCO4)o2)C1=O (stereo unspecified) ?
D1 mod: -10*; WNV protease inh: -0.55; AP complement: -9

How did Cc1cc(C)cc(N2CCCn3c2nc2c3c(=O)n(CC(=O)OCc3ccccc3)c(=O)n2C)c1 do in these assays?
DAT uptake mod: 0.17; D1 mod: -1.1*; WNV protease inh: 0.48; AP complement: 8

What do the screens show for `Cc1c(C(=O)NC2=NCCS2)oc2ccccc12`?
DAT uptake mod: 0.76; D1 mod: -4.9*; WNV protease inh: -0.45; AP complement: 4

Results for COc1cc(CNCCc2c[nH]c3ccccc23)ccc1OCc1ccccc1F ?
DAT uptake mod: 2.5*

How did CN(Cc1ccccc1)Cc1c[nH]c2ccccc12 do in these assays?
DAT uptake mod: 1.3; D1 mod: -4.5*; WNV protease inh: 0.51; AP complement: 0

Results for Cc1ccccc1CS(=O)(=O)CCC(=O)NCCN1CCN(c2cccc(Cl)c2)CC1 ?
D1 mod: -3.6*; WNV protease inh: 0.36; AP complement: 9

How did CCn1c(COc2ccc3c(c2)OCO3)nnc1SCC(=O)c1ccc(Cl)cc1 do in these assays?
DAT uptake mod: -0.35

How did COC(=O)[C@@H]1C[C@@]2(O)[C@@H](O)[C@@H](O)[C@@H](O)C[C@H]2N1Cc1ccc(Cl)cc1 do in these assays?
DAT uptake mod: -0.15

What do the screens show for `CCN1CCN(C(c2cccs2)C(C)NC(=O)c2cccnc2)CC1` (stereo unspecified)?
DAT uptake mod: -0.24; D1 mod: -4.4*; WNV protease inh: -1.2; AP complement: 9
